# Laboratory results as given in ChEMBL document CHEMBL3779855, “In vitro screening of 2-(1H-imidazol-1-yl)-1-phenylethanol derivatives as antiprotozoal agents and docking studies on Trypanosoma cruzi CYP51” (Eur J Med Chem, 2016).
# Tests used:
# [1] = system: Trypanosoma cruzi; assay: Antiparasitic activity against nifurtimox-sensitive amastigote stage of Trypanosoma cruzi tulahuen CL2 infected in human MRC5 cells; assay type: functional, organism-based
# [2] = Selectivity index, ratio of IC50 for human MRC5 cells to IC50 for nifurtimox-sensitive amastigote stage of Trypanosoma cruzi tulahuen CL2 infected in human MRC5 cells; assay type: toxicity, cell-based; conditions: read-out: Ratio IC50
# [3] = system: Leishmania infantum; assay: Antiparasitic activity against amastigote stage of Leishmania infantum MHOM/MA-BE/67 infected in mouse peritoneal macrophages after 5 days by Giemsa staining based microscopic analysis; assay type: functional, organism-based; conditions: MHOM/MA-BE/67, 120 h
# [4] = system: MRC5; assay: Cytotoxicity against human MRC5 cells assessed as cell viability after 4 to 7 days by Alamar Blue staining based fluorometric analysis
# [5] = system: Trypanosoma brucei rhodesiense; assay: Antiparasitic activity against suramin-sensitive trypomastigote stage of Trypanosoma brucei rhodesiense squib-427 infected in human MRC5 cells after 4 days by Alamar blue staining based fluorimetric analysis; assay type: functional, organism-based; conditions: squib-427, 96 h
# [6] = system: Plasmodium falciparum; assay: Antiparasitic activity against chloroquine-resistant erythrocytic stage of Plasmodium falciparum K1 infected in […] after 72 hrs by NBT staining based spectroscopic analysis; assay type: functional, organism-based; conditions: K1, 72 h
# [7] = Metabolic stability in human liver microsomes at 50 uM after 60 mins by LC-UV-MS analysis in the presence of NADPH-generating system; assay type: ADME; conditions: read-out: Stability
# Method in brief: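 Test compound at 50 μM in pH 7.4 phosphate buffer with 2% DMSO, incubated at 37°C for 60 min with human liver microsomal protein and an NADPH-generating system. The reaction was then stopped, and parent drug and metabolites were measured by LC-UV-MS.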
# [8] = system: Trypanosoma cruzi; assay: Potency index, ratio of benznidazole IC50 to compound IC50 for nifurtimox-sensitive amastigote stage of Trypanosoma cruzi tulahuen CL2 infected in human MRC5 cells; assay type: functional
Structure (SMILES),IC50 [1],selectivity ratio [2],IC50 [3],IC50 [4],IC50 [5],IC50 [6],"remaining at 1 h, 50 µM [7]",Ratio IC50 [8]
O=C(O[C@H](Cn1ccnc1)c1ccc(F)cc1)c1ccc(-c2ccccc2)cc1,0.49 µM,16.3,34.6 µM,8 µM,33.7 µM,2 µM,–,–
O=C(O[C@H](Cn1ccnc1)c1ccc(Cl)cc1)c1ccc(-c2ccccc2)cc1,0.56 µM,14.6,32 µM,8.2 µM,30.1 µM,2.1 µM,–,–
CC/C(=C(\c1ccccc1)c1ccc(OCCN(C)C)cc1)c1ccccc1 [TAMOXIFEN],–,–,–,10.9 µM,–,–,–,–
O=C(O[C@H](Cn1ccnc1)c1ccc(Cl)cc1)N1CCN(c2ccc([N+](=O)[O-])cc2)CC1,1.32 µM,6.4,12.7 µM,8.5 µM,> 64 µM,1.5 µM,–,–
O=C(O[C@H](Cn1ccnc1)c1ccc(F)cc1)N1CCN(c2ccc([N+](=O)[O-])cc2)CC1,5.44 µM,1.5,> 64 µM,8.2 µM,> 64 µM,1.3 µM,–,–
O=C(OC(Cn1ccnc1)c1ccc(Cl)cc1)N1CCN(c2ccc([N+](=O)[O-])cc2)CC1 (racemic),0.87 µM,9.4,8 µM,8.2 µM,8 µM,2.4 µM,–,–
O=C(OC(Cn1ccnc1)c1ccc(Cl)cc1)N1CCN(C(=O)c2ccco2)CC1 (racemic),5.84 µM,> 10.9,> 64 µM,> 64 µM,> 64 µM,10.7 µM,–,–
O=C(O[C@@H](Cn1ccnc1)c1ccc(Cl)cc1)c1ccc(-c2ccccc2)cc1,0.2 µM,39,> 64 µM,7.8 µM,32.4 µM,2 µM,–,–
CCS(=O)(=O)N1CCN(c2ccc(NC(=O)OC(Cn3ccnc3)c3ccc(F)cc3)cc2)CC1 (racemic),0.04 µM,> 1600,38 µM,> 64 µM,> 64 µM,17.2 µM,99%,50
O=C(OC(Cn1ccnc1)c1ccc(F)cc1)c1ccc(-c2ccccc2)cc1 (racemic),0.71 µM,10.9,32.2 µM,7.8 µM,32.2 µM,0.6 µM,–,–
O=C(Nc1ccc(N2CCN(C(=O)c3ccco3)CC2)cc1)O[C@H](Cn1ccnc1)c1ccc(F)cc1,0.13 µM,288,> 64 µM,37.5 µM,> 64 µM,5.2 µM,–,–
O=C(OC(Cn1ccnc1)c1ccc(Cl)cc1)c1ccc(-c2ccccc2)cc1 (racemic),0.48 µM,15,12.7 µM,7.2 µM,32.4 µM,1.9 µM,–,–
O=C(O[C@@H](Cn1ccnc1)c1ccc(F)cc1)N1CCN(c2ccc([N+](=O)[O-])cc2)CC1,1.23 µM,7,20.3 µM,8.7 µM,32.2 µM,1.2 µM,–,–
CCCCCCCCCCCCCCCCOP(=O)([O-])OCC[N+](C)(C)C [MILTEFOSINE],–,–,10.4 µM,–,–,–,–,–
O=C(O[C@@H](Cn1ccnc1)c1ccc(F)cc1)c1ccc(-c2ccccc2)cc1,1.8 µM,> 35.6,> 64 µM,> 64 µM,> 64 µM,2.3 µM,–,–
O=C(Nc1ccc(N2CCN(C(=O)c3ccco3)CC2)cc1)O[C@@H](Cn1ccnc1)c1ccc(F)cc1,1.72 µM,15.4,> 64 µM,26.5 µM,> 64 µM,4 µM,–,–
O=C(Nc1ccc(N2CCN(C(=O)c3ccco3)CC2)cc1)OC(Cn1ccnc1)c1ccc(F)cc1 (racemic),0.79 µM,33.4,28.9 µM,26.4 µM,32.9 µM,4 µM,99%,–
Cc1ccc(C(=O)Nc2ccc(S(=O)(=O)O)c3cc(S(=O)(=O)O)cc(S(=O)(=O)O)c23)cc1NC(=O)c1cccc(NC(=O)Nc2cccc(C(=O)Nc3cc(C(=O)Nc4ccc(S(=O)(=O)O)c5cc(S(=O)(=O)O)cc(S(=O)(=O)O)c45)ccc3C)c2)c1 [SURAMIN],–,–,–,–,0.02 µM,–,–,–
O=C(Cn1ccnc1[N+](=O)[O-])NCc1ccccc1 [BENZNIDAZOLE],1.95 µM,–,–,–,–,–,–,–
O=C(OC(Cn1ccnc1)c1ccc(F)cc1)N1CCN(c2ccc([N+](=O)[O-])cc2)CC1 (racemic),1.68 µM,9.2,27.2 µM,15.5 µM,27.2 µM,2.6 µM,–,–
O=C(OC(Cn1ccnc1)c1ccc(-c2ccccc2)cc1)c1ccc(-c2ccccc2)cc1 (racemic),2.72 µM,3.2,8 µM,8.8 µM,29.1 µM,7.7 µM,–,–
O=C(O[C@@H](Cn1ccnc1)c1ccc(Cl)cc1)N1CCN(c2ccc([N+](=O)[O-])cc2)CC1,1 µM,8.7,12.7 µM,8.7 µM,32.2 µM,2.2 µM,–,–
